Source: ChEMBL document CHEMBL1177882, “Novel bisstyryl derivatives of bakuchiol: targeting oral cavity pathogens” (2010)
Values after ≈ are worked out from the molar mass of the structure shown.

What was measured:
Streptococcus mutans [1] = assay: Antibacterial activity against Streptococcus mutans ATCC 25175 assessed as inhibition of biofilm formation after 18 hrs; type: functional
Summary of the method: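 Single-species S. mutans biofilm grown in flat-bottom polystyrene wells, BHI with 2% sucrose, 6 × 10^7 cfu/ml final, compound twofold 0.12–128 µg/ml, 18 h at 37 °C in 5% CO2. Wells rinsed with PBS pH 7.2, methanol-fixed, stained with 0.1% crystal violet, eluted in 95% ethanol, A595 read. % inhibition relative to untreated control; MBIC50 is the lowest concentration giving ≥50% inhibition.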

Fusobacterium nucleatum = assay: Antibacterial activity against Fusobacterium nucleatum ATCC 10953 after 48 hrs by broth microdilution method; type: functional; details: ATCC 10953, 48 h
Summary of the method: (§1)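 Broth microdilution MIC for obligate anaerobes, run in their growth media (Wilkins–Chalgren for F. nucleatum and P. intermedia; supplemented Todd Hewitt broth for P. gingivalis). Inoculum suspended in Brucella broth, final 5 × 10^6 cfu/ml. Twofold dilutions, final 0.12–128 µg/ml. Incubated anaerobically (90% N2/5% H2/5% CO2) at 37 °C for 48 h; MIC is the lowest concentration without turbidity.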

Streptococcus sanguinis [2] = assay: Antibacterial activity against Streptococcus sanguinis ATCC 10556 after 24 hrs by broth microdilution method; details: ATCC 10556, 24 h
Streptococcus mutans [3] = assay: Ratio of compound MBIC50 to bakuchiol MBIC50 for Streptococcus mutans ATCC 25175; type: functional
Summary of the method: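 MBIC50 from crystal-violet S. mutans biofilm assay (BHI + 2% sucrose, 18 h, 37 °C, 5% CO2, A595 read) for each compound, divided by the bakuchiol MBIC50 from the same assay.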

Porphyromonas gingivalis = assay: Antibacterial activity against Porphyromonas gingivalis ATCC 33277 after 48 hrs by broth microdilution method; type: functional; details: ATCC 33277, 48 h; summary of the method: as §1
Actinomyces viscosus [4] = assay: Antibacterial activity against Actinomyces viscosus ATCC 15987 after 24 hrs by broth microdilution method; details: ATCC 15987, 24 h
Prevotella intermedia = assay: Antibacterial activity against Prevotella intermedia ATCC 25611 after 48 hrs by broth microdilution method; type: functional; details: ATCC 25611, 48 h; summary of the method: as §1
Streptococcus sanguinis [5] = assay: Antibacterial activity against Streptococcus sanguinis ATCC 10556 after 48 hrs by broth microdilution method; type: functional; details: ATCC 10556, 48 h
Streptococcus mutans [6] = assay: Antibacterial activity against Streptococcus mutans ATCC 25175 after 24 hrs by broth microdilution method; details: ATCC 25175, 24 h
Streptococcus mutans [7] = assay: Antibacterial activity against Streptococcus mutans ATCC 25175 after 48 hrs by broth microdilution method; type: functional; details: ATCC 25175, 48 h
Actinomyces viscosus [8] = assay: Antibacterial activity against Actinomyces viscosus ATCC 15987 after 48 hrs by broth microdilution method; type: functional; details: ATCC 15987, 48 h

MIC (Fusobacterium nucleatum): > 128 µg/mL
MIC (Streptococcus sanguinis [2]): 4 µg/mL (≈ 11.4 µM)
MIC (Porphyromonas gingivalis): 2 µg/mL (≈ 5.71 µM)
MIC (Actinomyces viscosus [4]): 4 µg/mL (≈ 11.4 µM)
MIC (Prevotella intermedia): 2 µg/mL (≈ 5.71 µM)
MIC (Streptococcus mutans [6]): 4 µg/mL (≈ 11.4 µM)
SMILES: CC(C)=CCC[C@](C)(/C=C/c1ccc(O)cc1)/C=C/c1ccc(F)cc1
MBIC50 (Streptococcus mutans [1]): 8 µg/mL
MBC (Fusobacterium nucleatum): > 128 µg/mL
Ratio (Streptococcus mutans [3]): 2
MBC (Porphyromonas gingivalis): 4 µg/mL (≈ 11.4 µM)
MBC (Prevotella intermedia): 4 µg/mL (≈ 11.4 µM)
MBC (Streptococcus sanguinis [5]): 8 µg/mL (≈ 22.8 µM)
MBC (Streptococcus mutans [7]): 4 µg/mL (≈ 11.4 µM)
MBC (Actinomyces viscosus [8]): 8 µg/mL (≈ 22.8 µM)
